# Data taken from ChEMBL document CHEMBL1240473, “Synthesis and bioassay of aminosulfonyl-1,3,4-oxadiazoles and their interconversion to 1,3,4-thiadiazoles” (2010).
# Experiments:
# Format in all cases: functional
# [1] = Antioxidant activity assessed as nitric oxide scavenging activity at 100 uM after 120 min by Griess assay
# Summary of the method: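 Sodium nitroprusside (5 mM) in phosphate buffer pH 7.4 was incubated with test compound dissolved in dioxane/methanol at 25 °C for 120 min. A solvent-only control was run in parallel. Aliquots were mixed 1:1 with Griess reagent (1% sulfanilamide, 0.1% N-naphthylethylenediamine dihydrochloride, 2% o-phosphoric acid in water).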
# [2] = test system: Radical scavenging activity; experiment: Antioxidant activity assessed as DPPH free radical scavenging activity at 100 uM after 20 mins
# Summary of the method: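 Compound solutions were added to DPPH in dioxane/ethanol and kept at ambient temperature for 20 min, then absorbance was read at 517 nm. Percent inhibition = (A_control − A_sample)/A_control × 100, […].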
# Staphylococcus aureus [3] = experiment: Antimicrobial activity against Staphylococcus aureus NCIM 5021 at 100 ug/disk after 24 hrs by agar disc-diffusion method; conditions: NCIM 5021, 24 h, read-out: DIZ
# Summary of the method: (§1)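 Agar disc diffusion with NCIM strains. Sterile 6 mm filter-paper discs were moistened with compound in DMSO at 100 or 200 per disc and placed on agar plates pre-inoculated with each organism. Plates were incubated at 37 °C. Growth-inhibition zone diameter was read at 24 h for bacteria and 48 h for fungi.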
# Staphylococcus aureus [4] = experiment: Antimicrobial activity against Staphylococcus aureus NCIM 5021 at 200 ug/disk after 24 hrs by agar disc-diffusion method; conditions: NCIM 5021, 24 h, read-out: DIZ; summary of the method: as §1
# Bacillus subtilis [5] = experiment: Antimicrobial activity against Bacillus subtilis NCIM 2063 at 100 ug/disk after 24 hrs by agar disc-diffusion method; conditions: NCIM 2063, 24 h, read-out: DIZ; summary of the method: as §1
# Bacillus subtilis [6] = experiment: Antimicrobial activity against Bacillus subtilis NCIM 2063 at 200 ug/disk after 24 hrs by agar disc-diffusion method; conditions: NCIM 2063, 24 h, read-out: DIZ; summary of the method: as §1
# Klebsiella pneumoniae [7] = experiment: Antimicrobial activity against Klebsiella pneumoniae NCIM 2957 at 100 ug/disk after 24 hrs by agar disc-diffusion method; conditions: NCIM 2957, 24 h, read-out: DIZ; summary of the method: as §1
# Klebsiella pneumoniae [8] = experiment: Antimicrobial activity against Klebsiella pneumoniae NCIM 2957 at 200 ug/disk after 24 hrs by agar disc-diffusion method; conditions: NCIM 2957, 24 h, read-out: DIZ; summary of the method: as §1
# Proteus vulgaris [9] = experiment: Antimicrobial activity against Proteus vulgaris NCIM 2027 at 100 ug/disk after 24 hrs by agar disc-diffusion method; conditions: NCIM 2027, 24 h, read-out: DIZ
# Proteus vulgaris [10] = experiment: Antimicrobial activity against Proteus vulgaris NCIM 2027 at 200 ug/disk after 24 hrs by agar disc-diffusion method; conditions: NCIM 2027, 24 h, read-out: DIZ
# Fusarium solani [11] = experiment: Antimicrobial activity against Fusarium solani NCIM 1330 at 100 ug/disk after 48 hrs by agar disc-diffusion method; conditions: NCIM 1330, 48 h, read-out: DIZ; summary of the method: as §1
# Fusarium solani [12] = experiment: Antimicrobial activity against Fusarium solani NCIM 1330 at 200 ug/disk after 48 hrs by agar disc-diffusion method; conditions: NCIM 1330, 48 h, read-out: DIZ; summary of the method: as §1
# Curvularia lunata [13] = experiment: Antimicrobial activity against Curvularia lunata NCIM 716 at 100 ug/disk after 48 hrs by agar disc-diffusion method; conditions: NCIM 716, 48 h, read-out: DIZ; summary of the method: as §1
# Curvularia lunata [14] = experiment: Antimicrobial activity against Curvularia lunata NCIM 716 at 200 ug/disk after 48 hrs by agar disc-diffusion method; conditions: NCIM 716, 48 h, read-out: DIZ; summary of the method: as §1
# Aspergillus niger [15] = experiment: Antimicrobial activity against Aspergillus niger NCIM 596 at 100 ug/disk after 48 hrs by agar disc-diffusion method; conditions: NCIM 596, 48 h, read-out: DIZ; summary of the method: as §1
# Aspergillus niger [16] = experiment: Antimicrobial activity against Aspergillus niger NCIM 596 at 200 ug/disk after 48 hrs by agar disc-diffusion method; conditions: NCIM 596, 48 h, read-out: DIZ; summary of the method: as §1
# Bacillus subtilis [17] = experiment: Antimicrobial activity against Bacillus subtilis NCIM 2063 after 24 hrs by microdilution susceptibility method; conditions: NCIM 2063, 24 h
# Summary of the method: (§2)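 Broth microdilution MIC with NCIM strains. Compounds and the references (chloramphenicol, antibacterial; ketoconazole, antifungal) were dissolved in DMSO at 800 and diluted two-fold from 400 down to 6.25. Wells were inoculated with the microbial suspension and incubated at 36 °C, 24 h for bacteria and 48 h for fungi. MIC was the lowest concentration with no visible growth.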
# Klebsiella pneumoniae [18] = experiment: Antimicrobial activity against Klebsiella pneumoniae NCIM 2957 after 24 hrs by microdilution susceptibility method; conditions: NCIM 2957, 24 h; summary of the method: as §2
# Proteus vulgaris [19] = experiment: Antimicrobial activity against Proteus vulgaris NCIM 2027 after 24 hrs by microdilution susceptibility method; conditions: NCIM 2027, 24 h
# Staphylococcus aureus [20] = experiment: Antimicrobial activity against Staphylococcus aureus NCIM 5021 after 24 hrs by microdilution susceptibility method; conditions: NCIM 5021, 24 h; summary of the method: as §2
# Fusarium solani [21] = experiment: Antimicrobial activity against Fusarium solani NCIM 1330 after 48 hrs by microdilution susceptibility method; conditions: NCIM 1330, 48 h; summary of the method: as §2
# Curvularia lunata [22] = experiment: Antimicrobial activity against Curvularia lunata NCIM 716 after 48 hrs by microdilution susceptibility method; conditions: NCIM 716, 48 h; summary of the method: as §2
# Aspergillus niger [23] = experiment: Antimicrobial activity against Aspergillus niger NCIM 596 after 48 hrs by microdilution susceptibility method; conditions: NCIM 596, 48 h; summary of the method: as §2
Compound,Activity [1],Activity [2],zone of inhibition at 100 µg/disc (Staphylococcus aureus [3]),zone of inhibition at 200 µg/disc (Staphylococcus aureus [4]),zone of inhibition at 100 µg/disc (Bacillus subtilis [5]),zone of inhibition at 200 µg/disc (Bacillus subtilis [6]),zone of inhibition at 100 µg/disc (Klebsiella pneumoniae [7]),zone of inhibition at 200 µg/disc (Klebsiella pneumoniae [8]),zone of inhibition at 100 µg/disc (Proteus vulgaris [9]),zone of inhibition at 200 µg/disc (Proteus vulgaris [10]),zone of inhibition at 100 µg/disc (Fusarium solani [11]),zone of inhibition at 200 µg/disc (Fusarium solani [12]),zone of inhibition at 100 µg/disc (Curvularia lunata [13]),zone of inhibition at 200 µg/disc (Curvularia lunata [14]),zone of inhibition at 100 µg/disc (Aspergillus niger [15]),zone of inhibition at 200 µg/disc (Aspergillus niger [16]),also measured
O=S(=O)(Cc1nnc(-c2ccccc2)s1)Nc1ccccc1,25.4%,27.8%,19 mm,22 mm,18 mm,20 mm,14 mm,17 mm,15 mm,16 mm,22 mm,24 mm,24 mm,25 mm,19 mm,21 mm,–
Cc1ccc(NS(=O)(=O)Cc2nnc(CS(=O)(=O)c3ccc(C)cc3)o2)cc1,57.2%,58.6%,12 mm,15 mm,11 mm,13 mm,10 mm,12 mm,10 mm,12 mm,14 mm,18 mm,15 mm,17 mm,13 mm,15 mm,–
O=C(N[C@H](CO)[C@H](O)c1ccc([N+](=O)[O-])cc1)C(Cl)Cl [CHLORAMPHENICOL],–,–,35 mm,41 mm,38 mm,44 mm,37 mm,42 mm,42 mm,45 mm,–,–,–,–,–,–,MIC (Bacillus subtilis [17]): 6.25 mg/L; MIC (Klebsiella pneumoniae [18]): 12.5 mg/L; MIC (Proteus vulgaris [19]): 12.5 mg/L; MIC (Staphylococcus aureus [20]): 6.25 mg/L
O=S(=O)(Cc1nnc(-c2ccccc2)o1)Nc1ccccc1,63.5%,62.3%,10 mm,13 mm,9 mm,11 mm,7 mm,9 mm,6 mm,8 mm,11 mm,13 mm,13 mm,15 mm,12 mm,16 mm,–
O=S(=O)(Cc1nnc(CS(=O)(=O)c2ccc(Cl)cc2)o1)Nc1ccc(Cl)cc1,69.4%,71%,13 mm,15 mm,12 mm,14 mm,11 mm,13 mm,13 mm,14 mm,17 mm,19 mm,14 mm,18 mm,16 mm,18 mm,–
Cc1ccc(NS(=O)(=O)Cc2nnc(-c3ccc(C)cc3)o2)cc1,54.3%,58.1%,10 mm,12 mm,9 mm,10 mm,7 mm,8 mm,7 mm,9 mm,12 mm,15 mm,14 mm,16 mm,10 mm,12 mm,–
Cc1ccc(NS(=O)(=O)Cc2nnc(-c3ccc(C)cc3)s2)cc1,29.4%,32.3%,20 mm,23 mm,22 mm,24 mm,18 mm,19 mm,13 mm,15 mm,19 mm,22 mm,21 mm,24 mm,17 mm,18 mm,–
O=S(=O)(Cc1nnc(CS(=O)(=O)c2ccc(Cl)cc2)s1)Nc1ccc(Cl)cc1,28.2%,29.9%,31 mm,33 mm,28 mm,32 mm,28 mm,30 mm,25 mm,28 mm,33 mm,37 mm,34 mm,36 mm,32 mm,33 mm,MIC (Bacillus subtilis [17]): 25 mg/L; MIC (Klebsiella pneumoniae [18]): 50 mg/L; MIC (Proteus vulgaris [19]): 50 mg/L; MIC (Fusarium solani [21]): 50 mg/L; MIC (Curvularia lunata [22]): 50 mg/L; MIC (Aspergillus niger [23]): 50 mg/L; MIC (Staphylococcus aureus [20]): 25 mg/L
CC(=O)N1CCN(c2ccc(OCC3COC(Cn4ccnc4)(c4ccc(Cl)cc4Cl)O3)cc2)CC1 (centres undefined) [KETOCONAZOLE],–,–,–,–,–,–,–,–,–,–,38 mm,42 mm,41 mm,44 mm,36 mm,39 mm,MIC (Fusarium solani [21]): 12.5 mg/L; MIC (Curvularia lunata [22]): 6.25 mg/L; MIC (Aspergillus niger [23]): 6.25 mg/L
O=S(=O)(Cc1nnc(-c2ccc(Cl)cc2)o1)Nc1ccc(Cl)cc1,70.5%,69.6%,12 mm,14 mm,11 mm,13 mm,9 mm,10 mm,10 mm,11 mm,14 mm,16 mm,13 mm,15 mm,11 mm,13 mm,–
O=S(=O)(Cc1nnc(CS(=O)(=O)c2ccccc2)o1)Nc1ccccc1,66.8%,64.7%,13 mm,14 mm,12 mm,15 mm,11 mm,12 mm,12 mm,14 mm,13 mm,16 mm,16 mm,20 mm,14 mm,17 mm,–
O=C1O[C@H]([C@@H](O)CO)C(O)=C1O,96.9%,95.4%,–,–,–,–,–,–,–,–,–,–,–,–,–,–,–
